# Data reported in publication PMC9359741 (Clinical Cancer Research, 2022).
# Several values for one entry are separate records, joined by “and”; a condition that tells them apart may be missing. Equal entries are not always repeated.
# Assays:
# [1] = system: patients with selected advanced solid tumors; assay type: in vivo, human; conditions: Phase 1b; overall
# How it was run: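 Adults (≥18 y) with histologically or cytologically confirmed selected advanced solid tumours. Oral test compound started at 200 mg QD, with planned escalation to 400 mg QD, plus anti-PD-1 antibody 2 mg/kg IV every 3 weeks. DLT incidence defined the MTD (DLT criteria in supplement). AEs and lab abnormalities were graded by CTCAE v4.03 in all patients given ≥1 dose and summarized descriptively.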
# [2] = system: patients with PDA, PD-1/PD-L1 IR advanced solid tumors or prOVCA; assay: Phase 2, ARRY-382 300 mg QD plus pembrolizumab 200 mg IV Q3W: adverse events; assay type: in vivo, human; conditions: for Deaths: mostly disease progression
# How it was run: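 Open-label study at 12 US centres with three cohorts: pancreatic ductal adenocarcinoma after ≥1 prior systemic line; tumours progressing on anti-PD-1/PD-L1; ovarian, peritoneal or fallopian cancer progressing ≤6 months after ≥4 platinum cycles. Oral test compound 300 mg QD plus anti-PD-1 antibody 200 mg IV every 3 weeks. AEs, SAEs and labs graded by CTCAE v4.03 in all dosed patients; descriptive summary.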
smiles,measurement,setting,value
Cc1cccc(Cn2nc(C3CC3)c3c(NC(=O)c4cnc5cc(OCCN6CCN(C)CC6)ccn45)cccc32)n1 [ARRY-382],Patients reporting DLTs,[1],3/19
same,Periorbital edema,[1],5.3%
same,ARRY-382-related SAEs,[2]; PD-1/PD-L1 IR,15.8%
same,ARRY-382-related fatigue,[2]; PD-1/PD-L1 IR,47.4%
same,ARRY-382-related grade ≥3 AEs,[2]; PD-1/PD-L1 IR,57.9%
same,ARRY-382-related increased CPK,[2]; PD-1/PD-L1 IR,47.4%
same,ARRY-382-related nausea,[2]; PD-1/PD-L1 IR,42.1%
same,Dose reduction or interruption of ARRY-382 due to AEs,[2]; PD-1/PD-L1 IR,13 (68.4%) n (%)
same,Patients with ≥1 dose reduction or interruption of ARRY-382,[2]; PD-1/PD-L1 IR,15 (78.9%) n (%)
same,Permanent discontinuations due to AEs,[2]; PD-1/PD-L1 IR,1 (5.3%) n (%)
same,ARRY-382-related AEs: ALT increased,"[2]; PD-1/PD-L1 IR, N = 19",2 (10.5) n (%)
same,ARRY-382-related AEs: AST increased,"[2]; PD-1/PD-L1 IR, N = 19",6 (31.6) n (%)
same,ARRY-382-related AEs: All AEs,"[2]; PD-1/PD-L1 IR, N = 19",17 (89.5%) n (%) and 17 (89.5) n (%)
same,ARRY-382-related AEs: Amylase increased,"[2]; PD-1/PD-L1 IR, N = 19",4 (21.1) n (%)
same,ARRY-382-related AEs: Blood CPK increased,"[2]; PD-1/PD-L1 IR, N = 19",9 (47.4) n (%)
same,ARRY-382-related AEs: Decreased appetite,"[2]; PD-1/PD-L1 IR, N = 19",3 (15.8) n (%)
same,ARRY-382-related AEs: Diarrhea,"[2]; PD-1/PD-L1 IR, N = 19",5 (26.3) n (%)
same,ARRY-382-related AEs: Fatigue,"[2]; PD-1/PD-L1 IR, N = 19",9 (47.4) n (%)
same,ARRY-382-related AEs: Nausea,"[2]; PD-1/PD-L1 IR, N = 19",8 (42.1) n (%)
same,ARRY-382-related AEs: Vomiting,"[2]; PD-1/PD-L1 IR, N = 19",7 (36.8) n (%)
same,Deaths,[2]; PD-1/PD-L1 IR,10 (52.6%) n (%)
same,ARRY-382-related SAEs,[2]; PDA,11.1%
same,ARRY-382-related fatigue,[2]; PDA,33.3%
same,ARRY-382-related grade ≥3 AEs,[2]; PDA,25.9%
same,ARRY-382-related increased AST,[2]; PDA,18.5%
same,ARRY-382-related increased CPK,[2]; PDA,18.5%
same,ARRY-382-related nausea,[2]; PDA,18.5%
same,Dose reduction or interruption of ARRY-382 due to AEs,[2]; PDA,10 (37.0%) n (%)
same,Patients with ≥1 dose reduction or interruption of ARRY-382,[2]; PDA,16 (59.3%) n (%)
same,Permanent discontinuations due to AEs,[2]; PDA,4 (14.8%) n (%)
same,ARRY-382-related AEs: ALT increased,"[2]; PDA, N = 27",4 (14.8) n (%)
same,ARRY-382-related AEs: AST increased,"[2]; PDA, N = 27",5 (18.5) n (%)
same,ARRY-382-related AEs: All AEs,"[2]; PDA, N = 27",17 (63.0%) n (%) and 17 (63.0) n (%)
same,ARRY-382-related AEs: Amylase increased,"[2]; PDA, N = 27",2 (7.4) n (%)
same,ARRY-382-related AEs: Blood CPK increased,"[2]; PDA, N = 27",5 (18.5) n (%)
same,ARRY-382-related AEs: Decreased appetite,"[2]; PDA, N = 27",5 (18.5) n (%)
same,ARRY-382-related AEs: Diarrhea,"[2]; PDA, N = 27",4 (14.8) n (%)
same,ARRY-382-related AEs: Fatigue,"[2]; PDA, N = 27",9 (33.3) n (%)
same,ARRY-382-related AEs: Nausea,"[2]; PDA, N = 27",5 (18.5) n (%)
same,ARRY-382-related AEs: Vomiting,"[2]; PDA, N = 27",2 (7.4) n (%)
same,Deaths,[2]; PDA,20 (74.1%) n (%)
same,ARRY-382-related AEs: ALT increased,"[2]; Total, N = 57",10 (17.5) n (%)
same,ARRY-382-related AEs: AST increased,"[2]; Total, N = 57",15 (26.3) n (%)
same,ARRY-382-related AEs: All AEs,"[2]; Total, N = 57",43 (75.4%) n (%) and 43 (75.4) n (%)
same,ARRY-382-related AEs: Amylase increased,"[2]; Total, N = 57",6 (10.5) n (%)
same,ARRY-382-related AEs: Blood CPK increased,"[2]; Total, N = 57",16 (28.1) n (%)
same,ARRY-382-related AEs: Decreased appetite,"[2]; Total, N = 57",8 (14.0) n (%)
same,ARRY-382-related AEs: Diarrhea,"[2]; Total, N = 57",9 (15.8) n (%)
same,ARRY-382-related AEs: Fatigue,"[2]; Total, N = 57",18 (31.6) n (%)
same,ARRY-382-related AEs: Nausea,"[2]; Total, N = 57",16 (28.1) n (%)
same,ARRY-382-related AEs: Vomiting,"[2]; Total, N = 57",10 (17.5) n (%)
same,Patients with ≥1 TEAE,[2]; in each cohort,> 90%
same,Patients with a Grade 4 AE,[2]; overall,7 (12.3%) n (%)
same,Patients with a grade 3 AE,[2]; overall,33 (57.9%) n (%)
same,Periorbital edema,[2]; overall,7.0%
same,Patients with a grade 5 AE,"[2]; overall, none related to study treatment",3 (5.3%) n (%)
same,ARRY-382-related SAEs,[2]; prOVCA,0.0%
same,ARRY-382-related grade ≥3 AEs,[2]; prOVCA,45.5%
same,Dose reduction or interruption of ARRY-382 due to AEs,[2]; prOVCA,7 (63.6%) n (%)
same,Patients with ≥1 dose reduction or interruption of ARRY-382,[2]; prOVCA,7 (63.6%) n (%)
same,Permanent discontinuations due to AEs,[2]; prOVCA,1 (9.1%) n (%)
same,Treatment discontinuations due to AEs (primary reason),[2]; prOVCA,2 (18.2%) n (%)
same,ARRY-382-related AEs: ALT increased,"[2]; prOVCA, N = 11",4 (36.4) n (%)
same,ARRY-382-related AEs: AST increased,"[2]; prOVCA, N = 11",4 (36.4) n (%)
same,ARRY-382-related AEs: All AEs,"[2]; prOVCA, N = 11",9 (81.8%) n (%) and 9 (81.8) n (%)
same,ARRY-382-related AEs: Amylase increased,"[2]; prOVCA, N = 11",0 (0.0) n (%)
same,ARRY-382-related AEs: Blood CPK increased,"[2]; prOVCA, N = 11",2 (18.2) n (%)
same,ARRY-382-related AEs: Decreased appetite,"[2]; prOVCA, N = 11",0 (0.0) n (%)
same,ARRY-382-related AEs: Diarrhea,"[2]; prOVCA, N = 11",0 (0.0) n (%)
same,ARRY-382-related AEs: Fatigue,"[2]; prOVCA, N = 11",0 (0.0) n (%)
same,ARRY-382-related AEs: Nausea,"[2]; prOVCA, N = 11",3 (27.3) n (%)
same,ARRY-382-related AEs: Vomiting,"[2]; prOVCA, N = 11",1 (9.1) n (%)
same,Deaths,[2]; prOVCA,5 (45.5%) n (%)
